Experimental data of several laboratories.
Each line is one published result; the experiments were not run side by side.
IGF1R: Insulin-like growth factor 1 receptor (IGF1R, Homo sapiens, UniProt P08069)

Cc1cc(NC(=O)c2cccc3cc(-c4cccc5[nH]nc(N)c45)ccc23)ccc1F
activity vs control (IGF1R; enzyme activity; inhibitor; 0.1 µM): 143%

CCN(CC)CCNC(=O)c1c(C)[nH]c(/C=C2\C(=O)Nc3ccc(F)cc32)c1C
inhibition (IGF1R; enzyme activity; inhibitor; 0.3 µM): 4%

COc1cc(Nc2c(C#N)cnc3cc(OCCCN4CCN(C)CC4)c(OC)cc23)c(Cl)cc1Cl
remaining signal (IGF1R; cell-free assay; 0.5 µM): 91.5%

CN1CC(Oc2cnc(C#N)cc2-c2ccn3nc(NC(=O)C4CC4)cc3c2)C1
inhibition (Insulin-like growth factor 1 receptor, phosphorylated (IGF1R, Homo sapiens, UniProt P08069); enzyme activity; inhibitor; 1 µM): -13%

Nc1ncnc2occ(-c3ccc(NC(=O)Nc4cc(C(F)(F)F)ccc4F)cc3)c12
remaining signal (IGF1R; cell-free assay; 20 µM): 13%

Cc1ccc(NC(=O)c2ccc(C)c(C(F)(F)F)c2)cc1C#Cc1nn(C2CCC(O)CC2)c2ncnc(N)c12 (stereo not drawn)
remaining signal (IGF1R; cell-free assay; 10 µM): 66%

CN(C(=O)c1ccccc1)c1cc(N(C)c2ccc3c(c2)CCc2ccc(C(=O)NCCN4CCOCC4)cc2C3=O)ccc1F
remaining binding (IGF1R; cell-free assay; competition with immobilised ligand; 1 µM): 90%

CNCc1ccc(-c2cc(-c3nc(-c4ccc(S(=O)(=O)C(C)C)cc4)cnc3N)on2)cc1
inhibition (IGF1R; enzyme activity; inhibitor; 0.4 µM): 0%

COc1ccc(Cl)cc1NC(=O)Nc1cc(C)nc2ccccc12
remaining signal (IGF1R; cell-free assay; 0.5 µM): 94.9%

Cc1ccc(C(=O)NCc2ccsc2)cc1C#Cc1cn(C(C)C)c2ncnc(N)c12
activity vs control (IGF1R; enzyme activity; inhibitor; 1 µM): 75%

Cc1c(NC(=O)c2cc(C(N)=O)nc3cc(F)ccc23)c(C(F)(F)F)nn1Cc1ccc(C#N)cc1
remaining binding (IGF1R; cell-free assay; competition with immobilised ligand; 1 µM): 100%

CN(c1ncccc1CNc1nc(Nc2ccc3c(c2)CC(=O)N3)ncc1C(F)(F)F)S(C)(=O)=O
inhibition (IGF1R; enzyme activity; inhibitor; 1 µM): 97.6%

CS(=O)(=O)Nc1cccc(-c2csc(NC(=O)CSc3nc4nccnc4c(=O)n3CCc3ccccc3)n2)c1
inhibition (IGF1R; enzyme activity; inhibitor; 10 µM): 5%

Nc1c(C(=O)NCc2ccc(C(=O)NCCCC3CCCCC3)cc2)cnn1-c1ccccc1
remaining binding (IGF1R; cell-free assay; competition with immobilised ligand; 0.1 µM): 98%

O=C1NC(=O)c2cc(Nc3ccc(F)cc3)c(Nc3ccc(F)cc3)cc21
remaining signal (IGF1R; cell-free assay; 0.5 µM): 102%

O=C(NCc1ncc(C(F)(F)F)cc1Cl)c1ccc2c(c1)C1(CCS(=O)(=O)CC1)[C@@H](C1CC1)N2S(=O)(=O)c1ccc(F)cc1
remaining binding (IGF1R; cell-free assay; competition with immobilised ligand; 1 µM): 88%

COc1cc2ncnc(Nc3ccc(Oc4ccccc4)cc3C)c2cc1OC
inhibition (IGF1R; enzyme activity; inhibitor; 1 µM): 1%

Cc1cc(-n2nc(Cc3cc(F)cc(C(F)(F)F)c3)nc2C)ccc1C(N)=O
remaining binding (IGF1R; cell-free assay; competition with immobilised ligand; 1 µM): 98%

CNC(=O)c1cc(Oc2ccc(NC(=O)Nc3ccc(Cl)c(C(F)(F)F)c3)cc2)ccn1
inhibition (IGF1R; enzyme activity; inhibitor; 0.3 µM): -3%

CCS(=O)(=O)c1cc2cc(C[C@@](O)(CC(C)(C)c3ccc(F)cc3C(N)=O)C(F)(F)F)[nH]c2cn1
remaining binding (IGF1R; cell-free assay; competition with immobilised ligand; 1 µM): 100%

C=CC(=O)Nc1cc(Nc2nccc(Nc3cc(Cl)c(F)cc3C(C)(C)O)n2)c(OC)cc1N1CC[C@@H](N(C)C)C1
inhibition (IGF1R; enzyme activity; inhibitor; 1 µM): 35%
